Data as given in ChEMBL document CHEMBL4177588, “Synthesis, biological evaluation, and metabolic stability of chlorogenic acid derivatives possessing thiazole as potent inhibitors of α-MSH-stimulated melanogenesis” (Bioorg Med Chem Lett, 2017).

Assays:
[1] = Half-life in human liver S9 fraction at 1 uM pretreated for 5 mins followed by NADPH/UDPGA/ PAPS addition by Q-TOF LC-MS/MS analysis; format: ADME, subcellular
Summary of the method: (§1)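 Human liver S9 fraction (1 mg/mL) in 50 mM Tris buffer, pH 7.5, fortified with NADPH (1 mM), UDPGA and PAPS to support oxidative, glucuronidation and sulfation pathways. Parent loss and metabolites were analysed by Q-TOF LC-MS/MS.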

[2] = Drug metabolism in human liver S9 fraction assessed as UGT-mediated compound glucuronidation by measuring M2 formation at 1 uM pretreated for 5 mins followed by NADPH/UDPGA/ PAPS addition by Q-TOF LC-MS/MS analysis; format: ADME, subcellular; conditions: s9, 1 µM; summary of the method: as §1
[3] = Drug metabolism in human liver S9 fraction assessed as SULT-mediated compound sulfation by measuring M1 formation at 1 uM pretreated for 5 mins followed by NADPH/UDPGA/ PAPS addition by Q-TOF LC-MS/MS analysis; format: ADME, subcellular; conditions: s9, 1 µM; summary of the method: as §1
[4] = Drug metabolism in human liver microsomes assessed as compound oxidation at 1 uM measured after 5 mins in absence of NADPH by Q-TOF LC-MS/MS analysis; format: ADME, microsome
B16 = assay: Inhibition of alpha-MSH stimulated melanogenesis in mouse B16 cells; format: functional, cell-based
[5] = Drug metabolism in human liver S9 fraction assessed as UGT-mediated compound glucuronidation by measuring M4 formation at 1 uM pretreated for 5 mins followed by NADPH/UDPGA/ PAPS addition by Q-TOF LC-MS/MS analysis; format: ADME, subcellular; conditions: s9, 1 µM; summary of the method: as §1
[6] = Drug metabolism in human liver S9 fraction assessed as compound oxidation by measuring (4-Benzo[1,3]dioxol-5-yl-1-oxo-thiazol-2-yl)-(4-trifluoromethyl-benzyl)-amine formation at 1 uM pretreated for 5 mins followed by NADPH/UDPGA/ PAPS addition by Q-TOF LC-MS/MS analysis; format: ADME, subcellular; conditions: s9, 1 µM; summary of the method: as §1
[7] = Drug metabolism in human liver S9 fraction assessed as compound oxidation by measuring 4-[2-(4-Trifluoromethyl-benzylamino)-thiazol-4-yl]-benzene-1,2-diol formation at 1 uM pretreated for 5 mins followed by NADPH/UDPGA/ PAPS addition by Q-TOF LC-MS/MS analysis; format: ADME, subcellular; conditions: s9, 1 µM; summary of the method: as §1
[8] = Drug metabolism in human liver S9 fraction assessed as SULT-mediated compound sulfation by measuring M3 formation at 1 uM pretreated for 5 mins followed by NADPH/UDPGA/ PAPS addition by Q-TOF LC-MS/MS analysis; format: ADME, subcellular; conditions: s9, 1 µM; summary of the method: as §1
[9] = Drug metabolism in human liver S9 fraction treated with 4-(Benzo[d][1,3]dioxol-5-yl)-N-(4-(trifluoromethyl)benzyl)thiazol-2-amine assessed as metabolite formation at 1 uM pretreated for 5 mins followed by NADPH/UDPGA/ PAPS addition by Q-TOF LC-MS/MS analysis; format: ADME, subcellular; conditions: s9, 1 µM; summary of the method: as §1

Compound	IC50 (B16) [µM]	also measured
O=C(/C=C/c1ccc(O)c(O)c1)NCc1ccc(C(F)(F)F)cc1		half-life at 1 µM [1]: 5 min; Drug metabolism [2]: Metabolite_Detected; Drug metabolism [3]: Metabolite_Detected; Drug metabolism [4]: Metabolite_Detected
Oc1ccc(-c2csc(NCc3cccc(Cl)c3)n2)cc1O	> 50	
FC(F)(F)c1ccc(CNc2nc(-c3ccc4c(c3)OCO4)cs2)cc1	0.9	Drug metabolism [5]: Metabolite_Detected; half-life at 1 µM [1]: 69.3 min; Drug metabolism [6]: Metabolite_Detected; Drug metabolism [7]: Metabolite_Detected; Drug metabolism [8]: Metabolite_Detected
Oc1ccc(-c2csc(NCc3ccc(C(F)(F)F)cc3)n2)cc1O	32.7	Drug metabolism [9]: Metabolite_Detected
c1ccc(CNc2nc(-c3ccc4c(c3)OCO4)cs2)cc1	11.1	
Oc1ccc(-c2csc(NCc3ccccc3Cl)n2)cc1O	2	
Clc1cccc(CNc2nc(-c3ccc4c(c3)OCO4)cs2)c1	13.2	
Oc1ccc(-c2csc(NCc3cccc(C(F)(F)F)c3)n2)cc1O	1.8	
FC(F)(F)c1cccc(CNc2nc(-c3ccc4c(c3)OCO4)cs2)c1	15.3	
Clc1ccc(CNc2nc(-c3ccc4c(c3)OCO4)cs2)cc1	37.9	
Oc1ccc(-c2csc(NCc3ccc(Cl)cc3)n2)cc1O	11.5	
[O-][s+]1cc(-c2ccc3c(c2)OCO3)nc1NCc1ccc(C(F)(F)F)cc1 (stereo not given)		Drug metabolism [9]: Metabolite_Detected
Clc1ccccc1CNc1nc(-c2ccc3c(c2)OCO3)cs1	12.4	
Oc1ccc(-c2csc(NCc3ccccc3C(F)(F)F)n2)cc1O	2.6	
FC(F)(F)c1ccccc1CNc1nc(-c2ccc3c(c2)OCO3)cs1	9.6	
Oc1ccc(-c2csc(NCc3ccccc3)n2)cc1O	2.1	
